From ChEMBL document CHEMBL1212770, “Molecular and biochemical characterization of the natural chromosome-encoded class A beta-lactamase from Pseudomonas luteola” (Antimicrob Agents Chemother, 2010)
In brackets after ≈: the same amount, converted by molar mass. Activity calls are given as the source filed them. The calls are words filed in the database; no cut-off is given here.

Columns and labels:
[1] = test system: Escherichia coli; test: Antimicrobial activity against Escherichia coli DH10B by Etest method; assay type: functional; settings: K-12 DH10B
[2] = test system: Escherichia coli; test: Antimicrobial activity against Escherichia coli DH10B transfected with pBK-L3 expressing blaLUT-1 by Etest method; assay type: functional; settings: K-12 DH10B
[3] = test system: Pseudomonas luteola; test: Antimicrobial activity against Pseudomonas luteola LAM expressing blaLUT-1 by Etest method; assay type: functional
[4] = test system: Pseudomonas luteola; test: Antimicrobial activity against Pseudomonas luteola expressing blaLUT-2 to blaLUT-6 by Etest method; assay type: functional
[5] = test system: Pseudomonas luteola; test: Antimicrobial activity against Pseudomonas luteola LAM expressing blaLUT-1 by Etest method in presence of 4 ug/ml Tazobactam; assay type: functional
[6] = test system: Pseudomonas luteola; test: Antimicrobial activity against Pseudomonas luteola expressing blaLUT-2 to blaLUT-6 by Etest method in presence of 4 ug/ml Tazobactam; assay type: functional
[7] = test system: Escherichia coli; test: Antimicrobial activity against Escherichia coli DH10B by Etest method in presence of 4 ug/ml Tazobactam; assay type: functional; settings: K-12 DH10B
[8] = test system: Escherichia coli; test: Antimicrobial activity against Escherichia coli DH10B transfected with pBK-L3 expressing blaLUT-1 by Etest method in presence of 4 ug/ml Tazobactam; assay type: functional; settings: K-12 DH10B
[9] = test system: Escherichia coli; test: microbe, parasite or virus in culture; settings: K-12 DH10B
[10] = test system: Escherichia coli; test: Antimicrobial activity against Escherichia coli DH10B by Etest method in presence of 4 ug/ml clavulanic acid; assay type: functional; settings: K-12 DH10B
[11] = test system: Pseudomonas luteola; test: Antimicrobial activity against Pseudomonas luteola LAM expressing blaLUT-1 by Etest method in presence of 4 ug/ml clavulanic acid; assay type: functional
[12] = test system: Pseudomonas luteola; test: Antimicrobial activity against Pseudomonas luteola expressing blaLUT-2 to blaLUT-6 by Etest method in presence of 4 ug/ml clavulanic acid; assay type: functional
[13] = test system: Pseudomonas luteola; test: Antimicrobial activity against Pseudomonas luteola by Etest method; assay type: functional
[14] = test system: Pseudomonas luteola; test: Antimicrobial activity against Pseudomonas luteola by disk diffusion method; assay type: functional
Outline: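 Disk diffusion panel of 32 antimicrobial drugs tested on P. luteola clinical isolates and the type strain. Isolates were identified by API-20 NE and by sequencing of PCR-amplified rrs and rpoB.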

SMILES	MIC [1] [µg/mL]	MIC [2] [µg/mL]	MIC [3] [µg/mL]	MIC [4] [µg/mL]	Activity [14]	other results
CC(=O)OCC1=C(C(=O)O)N2C(=O)[C@@H](NC(=O)Cc3cccs3)[C@H]2SC1 [CEPHALOTHIN]	4 (≈ 10.1 µM)	32 (≈ 80.7 µM)	64 (≈ 161 µM)	128 (≈ 323 µM)	–	–
CCN1CCN(C(=O)N[C@@H](C(=O)N[C@@H]2C(=O)N3[C@@H]2SC(C)(C)[C@@H]3C(=O)O)c2ccccc2)C(=O)C1=O [PIPERACILLIN]	1 (≈ 1.93 µM)	8 (≈ 15.5 µM)	2 (≈ 3.86 µM)	2 (≈ 3.86 µM)	–	MIC [5]: 1 µg/mL; MIC [6]: 1 µg/mL; MIC [7]: 1 µg/mL; MIC [8]: 1 µg/mL
CC(C)(O/N=C(\C(=O)N[C@@H]1C(=O)N2C(C(=O)[O-])=C(C[n+]3ccccc3)CS[C@H]12)c1csc(N)n1)C(=O)O [CEFTAZIDIME]	0.125 (≈ 0.229 µM)	1 (≈ 1.83 µM)	0.5 (≈ 0.915 µM)	0.5 (≈ 0.915 µM)	–	MIC [9]: 0.5 µg/mL (≈ 0.915 µM); MIC [10]: 0.25 µg/mL; MIC [11]: 0.25 µg/mL; MIC [12]: 0.25 µg/mL
O=C(O)c1cn(C2CC2)c2cc(N3CCNCC3)c(F)cc2c1=O [CIPROFLOXACIN]	–	–	–	–	–	MIC [13]: 0.032 µg/mL (≈ 0.0966 µM)
CCn1cc(C(=O)O)c(=O)c2ccc(C)nc21 [NALIDIXIC ACID]	–	–	–	–	inactive	MIC [13]: 16 µg/mL (≈ 68.9 µM)
C[C@H]1[C@H](NC(=O)/C(=N\OC(C)(C)C(=O)O)c2csc(N)n2)C(=O)N1S(=O)(=O)O [AZTREONAM]	–	2 (≈ 4.59 µM)	2 (≈ 4.59 µM)	4 (≈ 9.19 µM)	–	–
COc1cc(Cc2cnc(N)nc2N)cc(OC)c1OC	–	–	–	–	inactive	–
Cn1nnnc1SCC1=C(C(=O)O)N2C(=O)[C@@H](NC(=O)[C@H](O)c3ccccc3)[C@H]2SC1	–	–	–	–	inactive	–
